Measured values taken from ChEMBL document CHEMBL3091379, “A selective mitochondrial-targeted chlorambucil with remarkable cytotoxicity in breast and pancreatic cancers” (J Med Chem, 2013).
Active and inactive are the calls of the source. The calls are words filed in the database; no cut-off is given here.

What was measured:
[1] = test system: MDA-MB-435; assay: Cytotoxicity against mitochondrial DNA-deficient human MDA-MB-435 rho theta-W02 cells after 72 hrs by MTT assay; format: functional, cell-based; details: MDA-MB-435, 72 h
In short: (§1)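 Cells seeded at 4 × 10^3 per well, adhered overnight, then exposed continuously for 72 h. Media refreshed, MTT added to 0.3 mg/mL final, 4 h at 37 °C. Formazan dissolved in DMSO and read at 570 nm. IC50 taken from log concentration vs % nonviable cells; triplicate wells. Rho θ lines grown with 50 μg/mL uridine.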

[2] = test system: MDA-MB-231; assay: Cytotoxicity against wild type human MDA-MB-231 cells after 72 hrs by MTT assay; format: functional, cell-based; details: MDA-MB-231, 72 h; in short: as §1
[3] = Cell cycle arrest in human MIAPaCa2 cells assessed as increase of […] cells at 20 uM after 24 to 72 hrs by flow cytometry; format: functional, cell-based; details: MIA PaCa-2
In short: (§2)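 Cells in 6-well dishes exposed to 2 or 20 μM for 0−72 h, trypsinized, PBS-washed, fixed and permeabilized in 70% ethanol. Stained with 10 μg/mL propidium iodide plus 100 μg/mL RNase A. DNA content read by flow cytometry with 488 nm excitation and 575/26 nm bandpass.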

[4] = Cytotoxicity against human Hs578T cells after 72 hrs by MTT assay; format: functional, cell-based; details: Hs-578T; in short: as §1
[5] = Cytotoxicity against human MIAPaCa2 cells after 72 hrs by MTT assay; format: functional, cell-based; details: MIA PaCa-2, 72 h; in short: as §1
[6] = test system: MCF7; assay: Cytotoxicity against human MCF7 cells after 72 hrs by MTT assay; format: functional, cell-based; details: MCF7, 72 h; in short: as §1
[7] = test system: MDA-MB-468; assay: Cytotoxicity against human MDA-MB-468 cells after 72 hrs by MTT assay in presence of NAC; format: functional, cell-based; details: MDA-MB-468, 72 h
[8] = test system: MDA-MB-468; assay: Induction of nuclear DNA damage in human MDA-MB-468 cells assessed as increase in gammaH2A.X expression at 20 uM by Western blotting analysis; format: functional, cell-based; details: TDE = time-dependent effect
[9] = Cytotoxicity against human SKBR3 cells after 72 hrs by MTT assay; format: functional, cell-based; details: SK-BR-3, 72 h; in short: as §1
[10] = test system: MDA-MB-435; assay: Cytotoxicity against wild type human MDA-MB-435 cells after 72 hrs by MTT assay; format: functional, cell-based; details: MDA-MB-435, 72 h; in short: as §1
[11] = test system: MIA PaCa-2; assay: Induction of nuclear DNA damage in human MIAPaCa2 cells assessed as increase in gammaH2A.X expression at 75 uM by Western blotting analysis; format: functional, cell-based; details: TDE = time-dependent effect
[12] = test system: MIA PaCa-2; assay: Induction of nuclear DNA damage in human MIAPaCa2 cells assessed as increase in gammaH2A.X expression after 24 hrs by Western blotting analysis relative to control; format: functional
[13] = test system: MDA-MB-468; assay: Cytotoxicity against human MDA-MB-468 cells after 72 hrs by MTT assay; format: functional, cell-based; details: MDA-MB-468, 72 h; in short: as §1
[14] = Cytotoxicity against human CAMA1 cells after 72 hrs by MTT assay; format: functional, cell-based; details: CAMA-1, 72 h; in short: as §1
[15] = test system: MDA-MB-231; assay: Cytotoxicity against mitochondrial DNA-deficient human MDA-MB-231 rho theta-W02 cells after 72 hrs by MTT assay; format: functional, cell-based; details: MDA-MB-231, 72 h; in short: as §1
[16] = Cytotoxicity against human BxPC3 cells after 72 hrs by MTT assay; format: functional, cell-based; details: BXPC-3, 72 h; in short: as §1
[17] = test system: BT-474; assay: Cytotoxicity against human BT474 cells after 72 hrs by MTT assay; format: functional, cell-based; details: BT-474, 72 h
[18] = Cell cycle arrest in human MIAPaCa2 cells assessed as accumulation at G2/M phase at 20 uM after 24 to 48 hrs by flow cytometry; format: functional, cell-based; details: MIA PaCa-2; in short: as §2
[19] = test system: MIA PaCa-2; assay: Induction of nuclear DNA damage in human MIAPaCa2 cells assessed as increase in gammaH2A.X expression after 24 hrs by Western blotting analysis in presence of NAC relative to control; format: functional
[20] = Antitumor activity against human MIAPaCa2 cells xenografted in athymic nude mouse assessed as inhibition of tumor growth at 10 mg/kg, ip administered 5 times a week for 36 days; format: functional; details: MIA PaCa-2, ip, 864 h, route intraperitoneal, read-out: TGI
In short: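 Established subcutaneous xenografts (2 × 10^6 cells in 1:1 matrigel–basal DMEM, right rear flank) in 4−6 week old mice; randomized at ~100 mm3, n = 6 per group. Dosed ip 10 mg/kg five times weekly; DMSO stock diluted in saline or sesame oil. Caliper volume V = d2 × D/2. Unpaired Student's t-test vs vehicle at day 36.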

[21] = test system: MDA-MB-435; assay: Cytotoxicity against mitochondrial DNA-deficient human MDA-MB-435 rho theta-W01 cells after 72 hrs by MTT assay; format: functional, cell-based; details: MDA-MB-435, 72 h; in short: as §1
[22] = test system: BT-549; assay: Cytotoxicity against human BT549 cells after 72 hrs by MTT assay; format: functional, cell-based; details: BT-549, 72 h; in short: as §1
[23] = test system: BXPC-3; assay: Sensitivity ratio of chlorambucil IC50 to compound IC50 for human BxPC3 cells; format: functional
[24] = test system: MDA-MB-435; assay: Sensitivity ratio of chlorambucil IC50 to compound IC50 for wild type human MDA-MB-435 cells; format: functional
[25] = test system: CAMA-1; assay: Sensitivity ratio of chlorambucil IC50 to compound IC50 for human CAMA1 cells; format: functional
[26] = test system: SK-BR-3; assay: Sensitivity ratio of chlorambucil IC50 to compound IC50 for human SKBR3 cells; format: functional
[27] = test system: MIA PaCa-2; assay: Induction of nuclear DNA damage in human MIAPaCa2 cells assessed as increase in gammaH2A.X expression at 2 uM by Western blotting analysis; format: functional, cell-based; details: TDE = time-dependent effect
[28] = test system: MDA-MB-231; assay: Sensitivity ratio of chlorambucil IC50 to compound IC50 for human MDA-MB-231 cells; format: functional
[29] = Cell cycle arrest in human MIAPaCa2 cells assessed as accumulation at S phase at 2 uM after 24 hrs by flow cytometry; format: functional, cell-based; details: MIA PaCa-2; in short: as §2
[30] = test system: MDA-MB-435; assay: Ratio of IC50 for mitochondrial DNA-deficient human MDA-MB-435 rho theta-W02 cells to IC50 for wild type human MDA-MB-435 cells; format: functional
[31] = Cell cycle arrest in human MIAPaCa2 cells assessed as increase of […] cells at 2 uM after 24 to 72 hrs by flow cytometry; format: functional, cell-based; details: MIA PaCa-2; in short: as §2
[32] = test system: Hs-578T; assay: Sensitivity ratio of chlorambucil IC50 to compound IC50 for human Hs 578T cells; format: functional
[33] = test system: MDA-MB-435; assay: Ratio of IC50 for mitochondrial DNA-deficient human MDA-MB-435 rho theta-W01 cells to IC50 for wild type human MDA-MB-435 cells; format: functional
[34] = Cell cycle arrest in human MIAPaCa2 cells assessed as accumulation at G2/M phase at 2 uM after 24 to 48 hrs by flow cytometry; format: functional, cell-based; details: MIA PaCa-2; in short: as §2
[35] = test system: BT-474; assay: Sensitivity ratio of chlorambucil IC50 to compound IC50 for human BT474 cells; format: functional
[36] = test system: MIA PaCa-2; assay: Sensitivity ratio of chlorambucil IC50 to compound IC50 for human MIAPaCa2 cells; format: functional
[37] = test system: MDA-MB-468; assay: Sensitivity ratio of chlorambucil IC50 to compound IC50 for human MDA-MB-468 cells; format: functional
[38] = test system: MDA-MB-468; assay: Induction of nuclear DNA damage in human MDA-MB-468 cells assessed as increase in gammaH2A.X expression at 2 uM by Western blotting analysis; format: functional, cell-based; details: TDE = time-dependent effect
[39] = Drug uptake in mitochondria of human MIAPaCa2 cells at 10 uM after 18 hrs using […] staining by laser-scanning confocal microscopy; format: ADME; details: mia paca-2, 18 h
In short: (§3)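 Cells on glass coverslips, adhered overnight, exposed 18 h at 10 μM. Fixed in 3.7% formaldehyde 15 min at RT, permeabilized in ice-cold acetone 5 min at −20 °C, blocked in 1% BSA/PBS. Anti-TPP antisera and anti-complex I antibody (1:1000) overnight at 4 °C, then Cy5/Cy3 secondaries (1:200) 2 h. Imaged by scanning confocal microscopy.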

[40] = test system: MIA PaCa-2; assay: Induction of nuclear DNA damage in human MIAPaCa2 cells assessed as increase in gammaH2A.X expression after 5 to 24 hrs by Western blotting analysis; format: functional, cell-based
[41] = test system: MDA-MB-231; assay: Ratio of IC50 for mitochondrial DNA-deficient human MDA-MB-231 rho theta-W02 cells to IC50 for wild type human […]; format: functional
[42] = test system: MCF7; assay: Sensitivity ratio of chlorambucil IC50 to compound IC50 for human MCF7 cells; format: functional
[43] = Drug uptake in nucleus of human MIAPaCa2 cells at 10 uM after 18 hrs using […] staining by laser-scanning confocal microscopy; format: ADME, cell-based; details: mia paca-2, 18 h; in short: as §3
[44] = Drug uptake in cytoplasm of human MIAPaCa2 cells at 10 uM after 18 hrs using […] staining by laser-scanning confocal microscopy; format: ADME, cell-based; details: mia paca-2, 18 h; in short: as §3
[45] = test system: BT-549; assay: Sensitivity ratio of chlorambucil IC50 to compound IC50 for human BT549 cells; format: functional
[46] = test system: MDA-MB-468; assay: Induction of nuclear DNA damage in human MDA-MB-468 cells assessed as increase in gammaH2A.X expression after 5 to 24 hrs by Western blotting analysis; format: functional, cell-based

With `O=C(O)CCCc1ccc(N(CCCl)CCCl)cc1` [CHLORAMBUCIL] the IC50 [1] was greater than 200 µM, the IC50 [2] was greater than 200 µM and the Activity [3] was “Active”. The IC50 [4] was 162 µM, the IC50 [5] was 78.3 µM and the IC50 [6] was 73.3 µM. The IC50 [7] was 67.5 µM, the Activity [8] was “tde” and the IC50 [9] was 248 µM. The IC50 [10] was 150 µM, the Activity [11] was “tde” and the “fold change (FC)” value [12] was 2.5. The IC50 [13] was 43.8 µM, the IC50 [14] was 192 µM and the IC50 [15] was greater than 200 µM. For the same molecule, the IC50 [16] was greater than 100000 nM, the IC50 [17] was 238 µM and the Activity [18] was “Active”. For the same molecule, the “fold change (FC)” value [19] was 2.6, the inhibition in vivo at 10 mg/kg [20] was 61.5% and the IC50 [21] was greater than 200 µM. For the same molecule, the IC50 [22] was greater than 200 µM.
For `O=C(CCCc1ccc(N(CCCl)CCCl)cc1)NCCC[P+](C1CCCCC1)(C1CCCCC1)C1CCCCC1`, the IC50 [6] was 40 µM.
Work on `CCCC[P+](CCCC)(CCCC)CCCNC(=O)CCCc1ccc(N(CCCl)CCCl)cc1` yielded an IC50 [6] of 35 µM.
With `O=C(CCCc1ccc(N(CCCl)CCCl)cc1)NCCC[P+](c1ccccc1)(c1ccccc1)c1ccccc1.O=C([O-])C(F)(F)F` the IC50 [1] was 35 µM, the “Ratio IC50” value [23] was greater than 40 and the “Ratio IC50” value [24] was 50. For the same molecule, the IC50 [2] was 9.5 µM, the “Ratio IC50” value [25] was 79.9 and the IC50 [4] was 11.4 µM. For the same molecule, the “Ratio IC50” value [26] was 43.4, the IC50 [5] was 1.6 µM and the IC50 [7] was 0.6 µM. The Activity [27] was “tde”, the “Ratio IC50” value [28] was 54.8 and the Activity [29] was “Active”. The “Ratio IC50” value [30] was 11.7, the Activity [31] was “Active” and the “Ratio IC50” value [32] was 14.3. The “Ratio IC50” value [33] was 5, the Activity [34] was “Active” and the “Ratio IC50” value [35] was 36.5. The “Ratio IC50” value [36] was greater than 40, the “Ratio IC50” value [37] was 25.8 and the IC50 [9] was 5.7 µM. For the same molecule, the Activity [38] was “tde”, the IC50 [10] was 3 µM and the “fold change (FC)” value [12] was 2.9. For the same molecule, the Drug uptake [39] was “Active”, the IC50 [13] was 1.7 µM and the IC50 [14] was 2.4 µM. The IC50 [15] was greater than 20 µM, the IC50 [16] was 2500 nM and the Activity [40] was “Dose-dependent effect”. The IC50 [17] was 6.5 µM, the “fold change (FC)” value [19] was 1.2 and the inhibition in vivo at 10 mg/kg [20] was 45%. For the same molecule, the “Ratio IC50” value [41] was greater than 2.1, the “Ratio IC50” value [42] was 7.7 and the Drug uptake [43] was “Not Active”. The Drug uptake [44] was “Active”, the “Ratio IC50” value [45] was 27.4 and the IC50 [21] was 15 µM. The IC50 [22] was 7.3 µM and the Activity [46] was “Dose-dependent effect”.
For `O=C(CCCc1ccc(N(CCO)CCO)cc1)NCCC[P+](c1ccccc1)(c1ccccc1)c1ccccc1`, the IC50 [6] was 80 µM.
